Assay outcomes (PubChem BioAssay)
The list is not random: actives were taken first. Their share in the collection is about 9.3%.
E coli WT exp: growth inhibitors of wild-type E. coli, primary screen, strain BW25113, expanded library, OD600 | OD600 absorbance | growth inhibition, % at 100 µM | hit rate 0.15% among 98,000 | AID 710, 2007;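 active = growth inhibition above about 50% at one test dose, limit read from the data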;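 also: growth measured after 20 h incubation at 37 °C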
D1 allo mod: D1 CRE-luciferase signal change, two-sided – cell-based, HEK293 D1, dopamine EC30, D1 allosteric modulator project, primary screen; D(1A) dopamine receptor (Homo sapiens), P21728; dopamine EC30 potentiation; actives deviate in either direction; B-score at 10 µM; hit rate 5.9% among 58,000; AID 641, 2007;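 active = luminescence count or its row- and column-corrected plate score outside the 99.7% band of the plate's sample wells, on either side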
Ecoli tolC: growth inhibitors of E. coli tolC mutant, primary screen, strain BW25113 ΔtolC::kan, 384-well. AID 573, 2007. hit rate 2.2% among 65,000. OD615. growth inhibition, % at 10 µM (by protocol);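 active = growth inhibition at or above a cutoff equal to the mean over every tested compound plus 3 SD, cut at about 60% in these data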;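 also: growth measured after 20 h incubation at 37 °C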
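Assay system: tolC-deleted E. coli BW25113. Medium: kanamycin-containing LB broth (50 µg/mL). Dosing: 10 µM final, single dose. Timing: bacterial growth with compound for 20 h at 37 °C. Detection: A615 absorbance measurement. Read-out basis: growth inhibition in percent.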
PostGolgi ctrl: growth inhibition of yeast control strain, primary screen, counter-screen for post-Golgi transport modulator project | efflux-deficient yeast background strain, growth absorbance A615, 16 h | inhibition, % at 10 µM | hit rate 5% among 98,000 | AID 738, 2007
hDAT+cocaine: changed hDAT dopamine uptake under cocaine IC80, either direction, primary screen, cocaine antagonist project, cell-based, LLC-PK1 hDAT, [14C]-dopamine uptake, MLSMR | LLC-PK1 hDAT cells, [14C]-dopamine uptake with cocaine IC80; actives deviate in either direction | B-score at 10 µM | hit rate 1.3% among 110,000 | Sodium-dependent dopamine transporter (Homo sapiens), Q01959;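 active = Z score or B-score, a plate-position-corrected score, falls beyond the plate's 99.7% confidence bounds, in either direction; inactive = both scores lie inside the 99.7% bounds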
Target sequence (Q01959 whole entry, looked up): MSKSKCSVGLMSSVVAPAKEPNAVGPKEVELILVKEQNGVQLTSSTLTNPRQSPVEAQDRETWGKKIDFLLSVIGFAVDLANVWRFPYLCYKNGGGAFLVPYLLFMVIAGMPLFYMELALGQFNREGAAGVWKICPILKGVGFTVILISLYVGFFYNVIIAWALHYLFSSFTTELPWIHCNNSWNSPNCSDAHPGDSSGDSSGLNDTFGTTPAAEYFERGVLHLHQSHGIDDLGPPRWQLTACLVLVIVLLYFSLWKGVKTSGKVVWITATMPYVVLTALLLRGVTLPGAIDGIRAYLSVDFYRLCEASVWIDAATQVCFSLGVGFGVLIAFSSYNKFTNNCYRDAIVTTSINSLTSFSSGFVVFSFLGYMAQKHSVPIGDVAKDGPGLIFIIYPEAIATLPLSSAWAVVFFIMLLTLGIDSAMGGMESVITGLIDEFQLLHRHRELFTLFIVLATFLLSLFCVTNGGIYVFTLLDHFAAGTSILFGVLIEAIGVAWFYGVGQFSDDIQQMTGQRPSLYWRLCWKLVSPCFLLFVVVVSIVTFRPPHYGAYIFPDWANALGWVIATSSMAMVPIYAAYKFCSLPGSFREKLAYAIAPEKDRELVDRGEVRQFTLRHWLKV
PostGolgi yeast: phenotypic screen on post-Golgi transport, primary screen; post-Golgi transport phenotypic cell assay; inhibition, % at 10 µM; hit rate 0.9% among 98,000; AID 739, 2007;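 also: yeast cells grown in 1536-well plates; yeast grown about 18 h at 30C before absorbance read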
D1 PAM confirm: D1 receptor positive allosteric modulators, retest, confirmation, cell-based, HEK293 D1, CRE-luciferase, duplicate; shares compounds with D1 allo mod; hit rate 88% among 2,200; luminescence at 10 µM; dopamine EC30 potentiation; stronger effect = higher value;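 active = luminescence in either of two replicates above the same-plate mean plus 3 SD of the low-dose dopamine control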
D1 ag no DA: D1 receptor agonism without dopamine, confirmation, mechanism study for D1 allosteric modulator project, cell-based, HEK293 D1, CRE-luciferase, secondary assay 1; shares compounds with D1 allo mod; luminescence, no dopamine; stronger effect = higher value; luminescence at 10 µM; hit rate 0.8% among 1,900; in the data active = luminescence above about 3900
Isoprot counter: isoproterenol response counter-screen activity for D1 modulators; calls only at 10 µM; hit rate 63% among 2,200; HEK293 D1 CRE-luciferase, isoproterenol EC30 counter-screen; shares compounds with D1 allo mod; AID 647;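 active = luminescence in either replicate above plate mean of wells with a partly effective reference agonist dose plus 3 SD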;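 also: isoproterenol raises cAMP through native beta-adrenoceptor Gs so signal bypasses D1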
Of the large screens only hits and unclear results are named; the others gave an inactive call (follow-up assays come after a bar, where shown). Rule as the data show it, unless noted: active = inhibition above about 30%; inactive = the rest.

O=C(Cc1cccs1)Nc1nnc(Cc2ccccc2)s1	none (no result: E coli WT exp, D1 allo mod, Ecoli tolC, PostGolgi ctrl, PostGolgi yeast)
Cc1cc(NC(=O)c2sccc2C)n(-c2cccc(Cl)c2)n1	D1 allo mod 4.87 | D1 PAM confirm 12892 | D1 ag no DA inactive | Isoprot counter active
Cc1ccc2c(c1)c(-c1ccccc1)nc1nncn12	D1 allo mod 9.09 | D1 PAM confirm 13296 | D1 ag no DA inactive | Isoprot counter active
Cc1cccc(C(C)(C)C)c1OCCCCN1CCCC1	none (no result: D1 allo mod, Ecoli tolC)
COc1ccc(-c2c(C)n([O-])c3c([n+]2=O)CCC3)cc1OC	D1 allo mod 2.3 | D1 PAM confirm inactive | D1 ag no DA inactive | Isoprot counter inactive
COc1cc2c(cc1OC)CN(C(=O)c1ccccc1C(=O)O)CC2	none
CCc1nc2sc3c(c2c(=O)n1N)CCC3	none
CC1CCN(c2nc(-c3ccncc3)nc3ccccc23)CC1	D1 allo mod 3.89, PostGolgi ctrl 94.7, PostGolgi yeast 104.9 | D1 PAM confirm 9916 | D1 ag no DA inactive | Isoprot counter active
CCO[C@@H]1OC(C(=O)N2CCN(Cc3ccc4c(c3)OCO4)CC2)=C[C@H](C2CC2)[C@H]1CCCO	none (no result: E coli WT exp, D1 allo mod, Ecoli tolC, PostGolgi ctrl, PostGolgi yeast)
Cc1ccc(-c2cc(-c3ccc(C)o3)nc(N)c2C#N)cc1	D1 allo mod 7.29 | D1 PAM confirm 8668 | D1 ag no DA inactive | Isoprot counter inactive
Cc1cc(C)n(-c2ccc(C(=O)OCC(=O)c3ccc(Br)s3)cc2)n1	none
O=S(=O)(c1ccc2c(c1)nc(COc1ccc(Cl)cc1)n2CC1CCCO1)N1CCOCC1 (stereo not drawn)	none
CCn1nnc(-c2ccccc2NC(=O)c2cc(OC)cc(OC)c2)n1	none
CCCCn1c(NC(=O)CC)c(C#N)c2nc3ccccc3nc21	D1 allo mod 7.18 | D1 PAM confirm 14868 | D1 ag no DA inactive | Isoprot counter active
COc1ccc(NC(=O)CSc2nnc(-c3cccs3)n2-c2ccccc2)cc1	none
CCOc1ccc(-n2cc(C(=O)Nc3cccc(C)n3)c3cc(OC)c(OC)cc3c2=O)cc1	none (no result: E coli WT exp, PostGolgi ctrl, PostGolgi yeast)
CCn1c(=O)c(C(=O)Nc2cccnc2)c(O)c2ccccc21	none (no result: E coli WT exp, PostGolgi ctrl, hDAT+cocaine, PostGolgi yeast)
COc1ccccc1-c1nnc2n1N=C(C(C)(C)C)CS2	D1 allo mod 3.97 | D1 PAM confirm 10640 | D1 ag no DA inactive | Isoprot counter inactive
CCN(CC)CCOc1ccc2nc(N(C)C)sc2c1	none (no result: D1 allo mod, Ecoli tolC)
CC(C)Nc1nc(C#N)nc(NC(C)C)n1	D1 allo mod 11.2 | D1 PAM confirm 12292 | Isoprot counter active
CCN(CCCNC(=O)CN(C)S(=O)(=O)c1cccc2nsnc12)c1cccc(C)c1	D1 allo mod 3.49 | D1 PAM confirm 13504 | D1 ag no DA inactive | Isoprot counter inactive
CCOC(=O)c1nn(-c2ccccc2)c(C(=O)OCC)c1N	D1 allo mod 11.1 | D1 PAM confirm 15940 | D1 ag no DA inactive | Isoprot counter active
Nc1nnc(-c2cn(-c3ccccc3)nc2-c2ccccc2)o1	D1 allo mod 3 | D1 PAM confirm 15252 | D1 ag no DA inactive | Isoprot counter active
COc1cc2c(cc1OC)C1=C(C#N)CCC(=O)N1CC2	D1 allo mod 13.1 | D1 PAM confirm 16416 | D1 ag no DA inactive | Isoprot counter active
CC(=O)c1ccc(NC2OC(CO)C(O)C(O)C2O)cc1 (stereo not drawn)	none
COC(=O)c1cccc(Nc2nc3ccccc3nc2C)c1	D1 allo mod 5.2, PostGolgi ctrl 53 | D1 PAM confirm 9552 | D1 ag no DA inactive | Isoprot counter active
O=C(COC(=O)c1ccccc1Oc1ccccc1)NC1CCS(=O)(=O)C1 (stereo not drawn)	none
Cc1cc(NS(=O)(=O)c2ccc(NC(=O)COc3ccccc3C(C)C)cc2)no1	D1 allo mod 4.12, Ecoli tolC 61.9 | D1 PAM confirm 6636 | D1 ag no DA inactive | Isoprot counter inactive
c1ccn(-c2ncnc3sc4c(c23)CCCC4)c1	D1 allo mod 7.6 | D1 PAM confirm 13568 | Isoprot counter active
C=CCOC(=O)C(C#N)c1nc2ccccc2nc1N1CCCC1 (stereo not drawn)	D1 allo mod 3.1, Ecoli tolC 96 | D1 PAM confirm 15796 | D1 ag no DA inactive | Isoprot counter active
CCc1ccc(C2CC(c3ccc(F)cc3)Nc3nc(N)nn32)cc1 (stereo not drawn)	none
c1coc(-c2nc3nc4ccccc4nc3n2CC2CCCO2)c1 (stereo not drawn)	D1 allo mod 4.81 (no result: Ecoli tolC, hDAT+cocaine) | D1 PAM confirm 10012 | D1 ag no DA inactive | Isoprot counter active
COc1cc2cc(C)c(SCC(=O)N3CCOCC3)nc2cc1OC	D1 allo mod 5.74 | D1 PAM confirm 10104 | D1 ag no DA inactive | Isoprot counter active
CSc1ccccc1NC(=O)Cn1c(-c2cscn2)nc2ccccc21	none
CCOC(=O)c1nn(-c2ccccc2C)c(=O)c(C#N)c1C	D1 allo mod 3.11 | D1 PAM confirm 9504 | Isoprot counter inactive
Nc1nc2n(n1)C(c1cccc(Br)c1)CC(c1ccc(F)cc1)N2 (stereo not drawn)	D1 allo mod 14 | D1 PAM confirm 13072 | D1 ag no DA inactive | Isoprot counter active
CN(C)C(=O)N1CCC(C(=O)NCc2ccc(F)cc2Cl)CC1	D1 allo mod 3.9 | D1 PAM confirm inactive | D1 ag no DA inactive | Isoprot counter inactive
COc1cc(C(=O)Nc2ccc(-c3nc4cc(C)ccc4o3)c(O)c2)cc(OC)c1OC	D1 allo mod 3.1 | D1 PAM confirm inactive | Isoprot counter inactive
COc1ccc(CCNS(=O)(=O)c2cccc3nsnc23)cc1OC	none
COc1ccc(Cc2noc(-c3ccc(OC)c(OC)c3)n2)cc1OC	D1 allo mod 12.1 | D1 PAM confirm 10328 | D1 ag no DA inactive | Isoprot counter active
Cc1ccc(-c2nnc(CSc3nc(C)nc4sc(C)c(C)c34)o2)cc1	none (no result: E coli WT exp, PostGolgi ctrl, PostGolgi yeast)
CCc1n[nH]c2c1/C(=N\O)CC(c1ccccc1)C2 (stereo not drawn)	D1 allo mod 4.26 | D1 PAM confirm 7364 | D1 ag no DA inactive | Isoprot counter inactive
Cc1nc(SCC(=O)N2c3ccccc3Sc3ccccc32)n[nH]1	none (no result: D1 allo mod, Ecoli tolC)
